Data set [1] is described as follows: t1/2 in monkey after PO dose (7 umol/kg). The format is ADME, organism-based. Particulars: simiiformes, in vivo. The method in brief:
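Compound was suspended in 0.2% HPMC and dosed orally to cynomolgus monkeys at the indicated µmol/kg. Estimated oral plasma half-life (h) was derived from plasma levels; means from at least three animals.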

Data set [2] deals with T1, Polyunsaturated fatty acid 5-lipoxygenase (Rattus norvegicus) (UniProt P12527).
T1 sequence (whole entry): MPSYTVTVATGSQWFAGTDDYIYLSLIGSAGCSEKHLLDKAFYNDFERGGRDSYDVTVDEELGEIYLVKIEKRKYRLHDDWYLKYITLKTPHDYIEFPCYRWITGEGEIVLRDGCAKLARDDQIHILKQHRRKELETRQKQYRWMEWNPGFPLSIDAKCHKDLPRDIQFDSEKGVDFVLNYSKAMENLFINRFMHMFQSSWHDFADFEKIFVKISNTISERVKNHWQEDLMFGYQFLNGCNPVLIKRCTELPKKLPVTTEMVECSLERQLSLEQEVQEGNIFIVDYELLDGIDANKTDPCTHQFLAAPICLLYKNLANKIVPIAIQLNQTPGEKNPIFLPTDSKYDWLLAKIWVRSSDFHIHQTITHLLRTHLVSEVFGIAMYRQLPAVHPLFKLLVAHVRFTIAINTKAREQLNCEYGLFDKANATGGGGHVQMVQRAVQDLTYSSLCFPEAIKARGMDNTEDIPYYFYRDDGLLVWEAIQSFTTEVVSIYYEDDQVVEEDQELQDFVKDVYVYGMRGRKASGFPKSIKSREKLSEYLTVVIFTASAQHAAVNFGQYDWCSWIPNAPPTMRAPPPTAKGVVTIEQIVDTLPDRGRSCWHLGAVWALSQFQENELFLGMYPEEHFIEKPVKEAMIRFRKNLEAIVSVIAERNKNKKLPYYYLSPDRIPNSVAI
Kind of data set: Percent inhibition of LTE4 formation in rats from peritoneal fluids at a dose of 200 micro mol/Kg. The format is functional. The gist of the method:
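Rat peritoneal anaphylaxis model measuring leukotriene formation. Inhibitor given orally as a 1 h pretreatment. […] ED50 (mg/kg) was estimated by linear regression and is the mean of separate dose–response determinations (n).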

Structures are written as SMILES.

A word on the half-life: it is the time in which the quantity being followed falls by half. The term inhibition denotes how much of the control response was suppressed.

In data set [1], `NC(=O)N(O)CC#Cc1ccc(Oc2ccc(F)cc2)o1` had a half-life of 1.5 h. The same compound showed an inhibition in data set [2] of 70%.

For the origin of these results see ChEMBL document CHEMBL1130069, “Structure-activity relationships of N-hydroxyurea 5-lipoxygenase inhibitors” (J Med Chem, 1997).
